Results as given in ChEMBL document CHEMBL1132183 (J Med Chem, 1999).

What was measured:
[1] = target: T1, Alpha-1D adrenergic receptor (Rattus norvegicus) (UniProt P23944); assay: Eudisimic ratio(ER) is the antilog of the defference between the pKb and pD2 values against Alpha-1D adrenergic receptor subtype; type: functional
T1 sequence (whole entry): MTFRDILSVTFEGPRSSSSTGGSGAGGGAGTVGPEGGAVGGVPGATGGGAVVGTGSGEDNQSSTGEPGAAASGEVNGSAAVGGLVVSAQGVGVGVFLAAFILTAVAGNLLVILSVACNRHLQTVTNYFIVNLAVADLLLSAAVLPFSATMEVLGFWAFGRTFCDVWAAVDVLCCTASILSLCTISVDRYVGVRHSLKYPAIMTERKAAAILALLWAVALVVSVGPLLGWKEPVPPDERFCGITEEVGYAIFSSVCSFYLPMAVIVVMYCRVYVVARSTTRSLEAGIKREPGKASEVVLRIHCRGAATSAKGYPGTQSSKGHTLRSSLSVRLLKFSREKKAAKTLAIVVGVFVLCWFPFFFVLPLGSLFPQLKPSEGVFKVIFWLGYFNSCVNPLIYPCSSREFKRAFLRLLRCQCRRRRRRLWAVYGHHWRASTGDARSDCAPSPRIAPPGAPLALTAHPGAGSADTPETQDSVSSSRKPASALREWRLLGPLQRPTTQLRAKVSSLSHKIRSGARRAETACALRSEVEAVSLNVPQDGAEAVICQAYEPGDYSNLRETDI
How it was run: (§1)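 Eudismic ratio is the antilog of the difference between the pKb (functional α1 tissue assays) or pD2 (5-HT1A [35S]GTPγS stimulation) of the eutomer and that of its distomer.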

[2] = target: T2, 5-hydroxytryptamine receptor 1A (Homo sapiens) (UniProt P08908); assay: Eudisimic ratio(ER) is the antilog of the difference between the pKb and pD2 values against 5-hydroxytryptamine 1A receptor; type: functional; how it was run: as §1
T2 sequence (whole entry): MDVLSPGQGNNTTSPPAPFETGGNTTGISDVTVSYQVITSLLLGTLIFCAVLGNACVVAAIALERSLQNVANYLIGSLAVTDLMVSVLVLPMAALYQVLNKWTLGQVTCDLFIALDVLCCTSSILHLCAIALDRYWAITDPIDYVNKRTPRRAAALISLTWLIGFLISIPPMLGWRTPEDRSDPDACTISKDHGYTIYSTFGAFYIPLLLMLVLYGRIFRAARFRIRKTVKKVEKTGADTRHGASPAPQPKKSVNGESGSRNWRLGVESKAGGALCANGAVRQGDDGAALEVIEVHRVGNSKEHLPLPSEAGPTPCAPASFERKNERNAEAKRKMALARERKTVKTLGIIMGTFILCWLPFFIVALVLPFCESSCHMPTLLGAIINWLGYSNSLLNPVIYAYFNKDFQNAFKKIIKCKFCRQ

[3] = target: T3, Alpha-1D adrenergic receptor (Homo sapiens, UniProt P25100); assay: Ability to displace [3H]prazosin from human cloned Alpha-1D adrenergic receptor
T3 sequence (P25100 whole entry): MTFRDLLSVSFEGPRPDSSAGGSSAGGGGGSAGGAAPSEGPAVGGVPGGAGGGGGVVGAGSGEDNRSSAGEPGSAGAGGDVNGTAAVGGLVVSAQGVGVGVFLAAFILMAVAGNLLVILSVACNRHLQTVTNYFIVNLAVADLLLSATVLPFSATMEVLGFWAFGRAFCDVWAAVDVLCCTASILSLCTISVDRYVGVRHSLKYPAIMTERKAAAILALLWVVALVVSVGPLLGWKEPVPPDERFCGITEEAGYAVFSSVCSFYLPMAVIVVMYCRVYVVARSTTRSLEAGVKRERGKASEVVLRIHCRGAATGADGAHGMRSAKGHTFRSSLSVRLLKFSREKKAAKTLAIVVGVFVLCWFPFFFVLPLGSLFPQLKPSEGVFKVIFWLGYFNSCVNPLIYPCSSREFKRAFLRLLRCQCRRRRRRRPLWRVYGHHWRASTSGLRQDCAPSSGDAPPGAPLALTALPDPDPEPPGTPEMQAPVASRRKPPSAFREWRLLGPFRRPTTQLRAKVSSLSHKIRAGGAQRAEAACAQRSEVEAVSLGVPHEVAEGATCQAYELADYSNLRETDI
How it was run: (§2)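 Competition binding at cloned human α1 subtypes stably expressed in CHO cells: membranes (30 μg protein) incubated 30 min at 25 °C in 50 mM Tris-HCl pH 7.4 with 0.1–0.4 nM [3H]prazosin and competitor (1 pM–10 μM). Nonspecific binding with 10 μM phentolamine; filtration and scintillation counting. Ki by Cheng–Prusoff; 2–3 experiments in triplicate.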

[4] = target: T4, Alpha-1B adrenergic receptor (Homo sapiens, UniProt P35368); assay: Ability to displace [3H]prazosin from human cloned Alpha-1B adrenergic receptor; how it was run: as §2
T4 sequence (P35368 whole entry): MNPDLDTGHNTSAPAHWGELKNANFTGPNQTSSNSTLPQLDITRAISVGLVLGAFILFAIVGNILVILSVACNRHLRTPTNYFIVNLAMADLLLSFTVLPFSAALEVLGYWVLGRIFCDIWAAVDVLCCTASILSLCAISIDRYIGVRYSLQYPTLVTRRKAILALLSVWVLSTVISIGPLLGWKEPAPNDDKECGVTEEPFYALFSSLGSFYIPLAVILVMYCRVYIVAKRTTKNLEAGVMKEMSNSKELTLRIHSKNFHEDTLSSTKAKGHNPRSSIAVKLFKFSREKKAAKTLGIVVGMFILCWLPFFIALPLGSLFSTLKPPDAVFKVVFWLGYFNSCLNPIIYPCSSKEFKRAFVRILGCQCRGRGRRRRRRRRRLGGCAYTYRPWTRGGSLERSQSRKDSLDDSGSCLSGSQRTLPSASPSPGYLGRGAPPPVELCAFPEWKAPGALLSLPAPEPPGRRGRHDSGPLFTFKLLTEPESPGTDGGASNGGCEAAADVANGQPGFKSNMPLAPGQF

Row | SMILES | ER [1] | ER [2] | Ki [3] | Ki [4]
1 | O[C@H]1[C@@H](NC[C@H]2COc3ccccc3O2)CC[C@@H]1Oc1ccccc1 | 7 | 27 | – | –
2 | O[C@@H]1[C@H](NC[C@H]2COc3ccccc3O2)CC[C@H]1Oc1ccccc1 | – | – | 7.94 nM | 46.8 nM
